In brackets after ≈: the same amount, converted by molar mass.
Columns and labels:
[1] = tested on: Mycobacterium tuberculosis; test: Antibacterial activity was evaluated against Mycobacterium tuberculosis (clinical isolate 1104); assay type: functional
Summary of the method: (§1)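 Broth microdilution in Middlebrook 7H9 with 0.5% glycerol and 10% OADC, containing serial concentrations of compound (diluted in medium from a DMSO solution). Plates were incubated 9 days at 37 °C, and viable bacteria were read by MTT. MIC is the mean of at least three separate experiments.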

Aspergillus fumigatus = test: Antimycotic activity against Aspergillus fumigatus was evaluated as compound minimum inhibitory concentration at which no macroscopic signs of fungal growth were detected.; assay type: functional
ACHN = test: Antitumor activity was evaluated against human renal adenocarcinoma cell line ACHN.; assay type: functional, cell-based
Summary of the method: (§2)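 Solid-tumour and KB lines: exponentially growing cells seeded at 5×10⁴ cells/mL, allowed to adhere 16 h, then serial drug dilutions added. Viability by MTT after 4 days. Growth expressed as % of untreated controls, 50% inhibitory concentration by linear regression. Untreated cells undergo at least three rounds of multiplication.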

Candida albicans = test: Antimycotic activity against Candida albicans was evaluated as minimum inhibitory concentration of compound at which no macroscopic signs of fungal growth were detected; assay type: functional
Summary of the method: (§3)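 Yeast inocula from 30 h Sabouraud dextrose broth cultures at 37 °C, diluted to 5×10³ cells/mL. Dermatophyte inocula from 5-day cultures, homogenized and diluted to 0.05 OD₅₉₀/mL. Inocula added to medium with serial dilutions, incubated at 37 °C, read visually at 2 days (yeast) or 3 days (dermatophytes). Mean of at least three experiments.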

Candida parapsilosis [2] = test: Antimycotic activity against Candida parapsilosis was evaluated. MIC was defined as compound concentration at which no macroscopic signs of fungal growth were detected.; assay type: functional; conditions: Lodderomyces parapsilosis; summary of the method: as §3
Trichophyton benhamiae = test: Antimycotic activity against Trichophyton mentagrophytes was evaluated. MIC was defined as compound concentration at which no macroscopic signs of fungal growth were detected.; assay type: functional, Arthroderma benhamiae; summary of the method: as §3
HeLa = test: Antitumor activity was evaluated against human cervix carcinoma cell line HeLa.; assay type: functional, cell-based; summary of the method: as §2
[3] = tested on: Mycobacterium tuberculosis; test: Antibacterial activity was evaluated against Mycobacterium tuberculosis (ATCC); assay type: functional; summary of the method: as §1
[4] = tested on: Mycolicibacterium fortuitum; test: Antibacterial activity was evaluated against Mycobacterium fortuitum.; assay type: functional
Summary of the method: (§4)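 Mycobacterial suspension (turbidity of 1 McFarland standard, 10⁸ CFU/mL) added to Middlebrook 7H9 with 0.5% glycerol, 10% OADC and serial compound dilutions. Incubated at 37 °C, 1 day for M. smegmatis and M. fortuitum, 9 days for MAC. Viable mycobacteria counted by MTT. MIC given as mean of at least three separate experiments.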

IMR-32 = test: Antitumor activity was evaluated against human neuroblastoma cell line IMR-32.; assay type: functional, cell-based; summary of the method: as §2
CCRF-CEM = test: Antitumor activity was evaluated against leukemia cell line CCRF-CEM(human acute T lymphoblastic leukemia).; assay type: functional, cell-based
Summary of the method: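 Exponentially growing leukemia/lymphoma cells resuspended at 1×10⁵ cells/mL in RPMI with serial drug dilutions. Viability by MTT after 4 days at 37 °C. Mean of at least three experiments.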

[5] = tested on: Mycolicibacterium smegmatis; test: Antibacterial activity was evaluated against Mycobacterium smegmatis; assay type: functional; summary of the method: as §4
Streptococcus = test: Antibacterial activity was evaluated against streptococcus.; assay type: functional
Summary of the method: (§5)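 Recent clinical isolates grown in nutrient broth, pH 7.2, inoculum 10³ bacterial cells/tube, with serial compound dilutions. […] Mean of at least three separate experiments.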

Candida tropicalis = test: Antimycotic activity against Candida paratropicalis was evaluated. MIC was defined as compound concentration at which no macroscopic signs of fungal growth were detected.; assay type: functional; summary of the method: as §3
Mycobacterium = test: Antibacterial activity was evaluated against MAC (Mycobacterium Avium Complex ); assay type: functional; summary of the method: as §4
Shigella = test: Antibacterial activity was evaluated against shigella.; assay type: functional; summary of the method: as §5
WIL2-NS = test: Antitumor activity was evaluated against lymphoma cell line Wil2-NS (human splenic B lymphoblastoid cells).; assay type: functional, cell-based
Summary of the method: (§6)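 Exponentially growing leukemia/lymphoma cells resuspended at 1×10⁵ cells/mL in RPMI with serial drug dilutions. Viability by MTT after 4 days at 37 °C. Concentration giving 50% growth inhibition versus untreated controls found by linear regression. Mean of at least three experiments.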

HT-29 = test: Antitumor activity was evaluated against human colon adenocarcinoma cell line HT-29.; assay type: functional, cell-based; summary of the method: as §2
Cryptococcus neoformans = test: Antimycotic activity against Cryptococcus neoformans was evaluated. MIC was defined as compound concentration at which no macroscopic signs of fungal growth were detected.; assay type: functional; summary of the method: as §3
Staphylococcus = test: Antibacterial activity was evaluated against staphylococcus; assay type: functional; summary of the method: as §5
CHO-K1 = test: Antitumor activity was evaluated against Chinese hamster ovary carcinoma cell line CHO-K1.; assay type: functional, cell-based; conditions: Cricetulus griseus; summary of the method: as §2
L1210 = test: Antitumor activity was evaluated against leukemia cell line L1210 (mouse leukemia).; assay type: functional, cell-based; summary of the method: as §6
Salmonella = test: Antibacterial activity was evaluated against salmonella.; assay type: functional; summary of the method: as §5
CCRF-SB = test: Antitumor activity was evaluated against leukemia cell line CCRF-SB(human acute B lymphoblastic leukemia).; assay type: functional, cell-based; summary of the method: as §6
5637 = test: Antitumor activity was evaluated against human bladder carcinoma cell line 5637.; assay type: functional, cell-based; summary of the method: as §2
MOLT-4 = test: Antitumor activity was evaluated against leukemia cell line MOLT-4(human acute T lymphoblastic leukemia); assay type: functional, cell-based; summary of the method: as §6
MT4 = test: Antitumor activity was evaluated against leukemia cell line MT-4(human CD4+ T cells expressing the TAT gene of HTLV-1).; assay type: functional, cell-based; summary of the method: as §6
Candida parapsilosis [6] = test: Antimycotic activity against Candida parapsilosis was evaluated as compound concentration at which no macroscopic signs of fungal growth were detected; assay type: functional; conditions: Lodderomyces parapsilosis; summary of the method: as §3
Homo sapiens [7] = organism: Homo sapiens; test: In vitro Antiproliferative activity against peripheral blood lymphocytes (PBL) after stimulating PBL with PHA and then resuspending in IL-2-containing medium in the presence of compound.; assay type: functional
Summary of the method: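 PBL from HIV-negative donors, isolated on Ficoll-Hypaque and rested overnight. Stimulated with PHA 2.5 μg/mL for 24 h, diluted to 1×10⁵ cells/mL in medium with PHA, IL-2 50 U/mL and compound. Viable cells counted after 6 days. Mean ±SD of three experiments.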

Homo sapiens [8] = organism: Homo sapiens; test: In vitro Antiproliferative activity against peripheral blood lymphocytes (PBL) by treating PBL with compound for 3 days, then stimulating with PHA and then resuspending in compound free medium.; assay type: functional; conditions: 72 h
Summary of the method: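 Resting donor PBL held at 1×10⁶ cells/mL and treated with compound for up to 3 days, then washed. Stimulated with PHA for 24 h, diluted to 1×10⁵ cells/mL in drug-free medium with PHA and IL-2. Viability read after 6 days at 37 °C. Mean ±SD of three experiments.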

Lymphoblastoid cell = test: Cytotoxicity was evaluated against lymphoblastoid cell line.; assay type: functional; conditions: Homo sapiens
KB [9] = test: Antiproliferative activity against drug-resistant tumor cell line KB7D.; assay type: functional, cell-based; conditions: Homo sapiens; summary of the method: as §2
KB [10] = test: Antiproliferative activity against drug-resistant tumor cell line KBwt.; assay type: functional, cell-based; conditions: Homo sapiens; summary of the method: as §2
KB [11] = test: Antiproliferative activity against drug-resistant tumor cell line KBMDR.; assay type: functional, cell-based; conditions: Homo sapiens; summary of the method: as §2
KB [12] = test: Antiproliferative activity against drug-resistant tumor cell line KBV20C.; assay type: functional, cell-based; conditions: Homo sapiens; summary of the method: as §2
KB [13] = test: Antiproliferative activity against drug-resistant tumor cell line KBCamp.; assay type: functional, cell-based; conditions: Homo sapiens; summary of the method: as §2

SMILES	MIC [1] [µM]	MIC (Aspergillus fumigatus) [µM]	IC50 (ACHN) [µM]	MIC (Candida albicans) [µM]	MIC (Trichophyton benhamiae) [µM]	IC50 (HeLa) [µM]	MIC [3] [µM]	MIC [4] [µM]	IC50 (IMR-32) [µM]	IC50 (CCRF-CEM) [µM]	MIC [5] [µM]	MIC (Streptococcus) [µM]	MIC (Candida tropicalis) [µM]	MIC (Mycobacterium) [µM]	MIC (Shigella) [µM]	IC50 (WIL2-NS) [µM]	IC50 (HT-29) [µM]	MIC (Cryptococcus neoformans) [µM]	MIC (Staphylococcus) [µM]	IC50 (CHO-K1) [µM]	further results
O=Nc1c2ccccc2n2nnc3cc(Cl)ccc3c12	5.9 (≈ 1.67 µg/mL)	6.2 (≈ 1.75 µg/mL)	7.6	12 (≈ 3.39 µg/mL)	50 (≈ 14.1 µg/mL)	9.2	4.4 (≈ 1.24 µg/mL)	> 5	2.2	1.8	> 5	0.4 (≈ 0.113 µg/mL)	25 (≈ 7.07 µg/mL)	0.6 (≈ 0.17 µg/mL)	> 200	0.8	35	1.6 (≈ 0.452 µg/mL)	0.4 (≈ 0.113 µg/mL)	9.3	MIC (Candida parapsilosis [2]): 3 µM (≈ 0.848 µg/mL); IC50 (L1210): 2.4 µM; MIC (Salmonella): > 200 µM; IC50 (CCRF-SB): 2.8 µM; IC50 5637: 2.6 µM; IC50 (MOLT-4): 1.1 µM; IC50 (MT4): 0.9 µM
Cc1ccc2nnn3c4ccccc4c(N=O)c3c2c1	9.2 (≈ 2.41 µg/mL)	> 200	8.7	> 200	> 200	9.5	9.3 (≈ 2.44 µg/mL)	> 5	2.8	0.5	> 5	0.8 (≈ 0.21 µg/mL)	> 200	5 (≈ 1.31 µg/mL)	> 200	0.8	3.1	> 200	0.4 (≈ 0.105 µg/mL)	6.5	MIC (Candida parapsilosis [6]): > 200 µM; CC50 (Homo sapiens [7]): 0.5 µM; CC50 (Homo sapiens [8]): 0.6 µM; IC50 (L1210): 1.7 µM; MIC (Salmonella): > 200 µM; CC50 (Lymphoblastoid cell): 0.9 µM; IC50 (CCRF-SB): 0.7 µM; IC50 5637: 1.9 µM; IC50 (MOLT-4): 0.5 µM; IC50 (MT4): 1.3 µM
O=Nc1c2ccccc2n2nnc3ccccc3c12	7.4 (≈ 1.84 µg/mL)	19 (≈ 4.72 µg/mL)	12	19 (≈ 4.72 µg/mL)	9.4 (≈ 2.33 µg/mL)	10	4.6 (≈ 1.14 µg/mL)	> 5	3.3	7	2.5 (≈ 0.621 µg/mL)	0.8 (≈ 0.199 µg/mL)	19 (≈ 4.72 µg/mL)	1.2 (≈ 0.298 µg/mL)	25 (≈ 6.21 µg/mL)	4.4	50	3.1 (≈ 0.77 µg/mL)	0.8 (≈ 0.199 µg/mL)	45	MIC (Candida parapsilosis [2]): 19 µM (≈ 4.72 µg/mL); IC50 (L1210): 12 µM; MIC (Salmonella): 25 µM (≈ 6.21 µg/mL); IC50 (CCRF-SB): 7.4 µM; IC50 5637: 4.2 µM; IC50 (MOLT-4): 2.3 µM; IC50 (MT4): 1.4 µM
O=Nc1c2cc(Cl)ccc2n2nnc3ccccc3c12	> 10	> 200	2.6	> 200	> 200	2.7	4.7 (≈ 1.33 µg/mL)	> 5	0.8	0.08	> 5	0.8 (≈ 0.226 µg/mL)	> 200	0.6 (≈ 0.17 µg/mL)	> 200	0.2	1.3	> 200	0.4 (≈ 0.113 µg/mL)	1.6	MIC (Candida parapsilosis [6]): > 200 µM; IC50 (KB [9]): 1.7 µM; CC50 (Homo sapiens [7]): 0.2 µM; CC50 (Homo sapiens [8]): 0.9 µM; IC50 (KB [10]): 1.8 µM; IC50 (L1210): 0.7 µM; MIC (Salmonella): > 200 µM; CC50 (Lymphoblastoid cell): 0.35 µM; IC50 (KB [11]): 1.1 µM; IC50 (KB [12]): 2.1 µM; IC50 (CCRF-SB): 0.4 µM; IC50 5637: 0.3 µM; IC50 (KB [13]): 1.9 µM; IC50 (MOLT-4): 0.2 µM; IC50 (MT4): 0.5 µM
